According to PMC11886927 (Nature, 2025):
“Also recorded” adds a separate entry of the source.

How the values were obtained:
[1] = target: T1, recombinant human VNN1 (ΔN490aa truncated) (Homo sapiens, UniProt O95497); experiment: VNN1 in vitro assay with pantetheine derivatives; format: biochemical; conditions: 0.01 μM VNN1, 37 °C, 15 min, pantothenic acid formation, n = 3, mean ± s.d.
T1 sequence (O95497 22-490 limits assumed): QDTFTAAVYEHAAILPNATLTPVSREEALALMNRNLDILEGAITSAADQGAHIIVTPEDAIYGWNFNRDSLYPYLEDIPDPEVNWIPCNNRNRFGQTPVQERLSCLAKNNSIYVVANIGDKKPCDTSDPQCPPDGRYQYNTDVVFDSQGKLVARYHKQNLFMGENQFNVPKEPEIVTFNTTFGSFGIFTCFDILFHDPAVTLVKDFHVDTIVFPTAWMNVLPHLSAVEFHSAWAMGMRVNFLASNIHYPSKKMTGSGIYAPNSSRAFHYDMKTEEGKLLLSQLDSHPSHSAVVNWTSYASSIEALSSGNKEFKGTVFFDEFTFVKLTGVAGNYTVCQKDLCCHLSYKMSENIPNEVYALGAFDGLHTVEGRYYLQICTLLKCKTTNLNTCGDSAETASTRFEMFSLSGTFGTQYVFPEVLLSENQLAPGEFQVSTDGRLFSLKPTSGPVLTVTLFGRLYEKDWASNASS
Method in brief: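 Recombinant human ΔN490aa VNN1 (C-terminal His tag, in PBS pH 7.0) was mixed 1:1 with substrate (pantetheine or cholic acid–pantetheine derivative) in PBS pH 7.0. Final enzyme was 0.01 µM and final substrate 20–640 µM. Reactions ran 15 min at 37 °C and were quenched with methanol. Pantothenic acid was quantified by HPLC-HRMS (ESI+, m/z 220.1180) against a calcium pantothenate standard curve. Initial velocities were fitted to saturation kinetics; three independent assays used the same enzyme batch.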

[2] = system: BA production; experiment: Endogenously produced BA levels in faeces, liver and serum of supplemented mice; format: in vivo, mouse; conditions: daily for 14 days
Method in brief: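 Mice (WT, Nr1h4−/−, SPF, ABX) were dosed by daily oral gavage with deuterated or unlabelled conjugate (DMSO stock diluted in corn oil), 50 mg kg−1 day−1, 100 µl, for 14 days. Controls got DMSO plus corn oil. Faeces, liver and serum BAs were measured by HPLC-HRMS. Serum was extracted with 4 volumes methanol, sonicated 1 min, stirred 10 min, and spun 5,000g for 5 min. Groups were compared by Welch-corrected two-sided t-test.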

[3] = target: T2, full-length human FXR protein (Homo sapiens, UniProt Q96RI1); experiment: DiscoverX cell-based protein–protein interaction assay on FXR, antagonist mode; conditions: for FXR antagonistic activity against GW4604-mediated activation (in words): tested range of concentrations
T2 sequence (Q96RI1 1-486): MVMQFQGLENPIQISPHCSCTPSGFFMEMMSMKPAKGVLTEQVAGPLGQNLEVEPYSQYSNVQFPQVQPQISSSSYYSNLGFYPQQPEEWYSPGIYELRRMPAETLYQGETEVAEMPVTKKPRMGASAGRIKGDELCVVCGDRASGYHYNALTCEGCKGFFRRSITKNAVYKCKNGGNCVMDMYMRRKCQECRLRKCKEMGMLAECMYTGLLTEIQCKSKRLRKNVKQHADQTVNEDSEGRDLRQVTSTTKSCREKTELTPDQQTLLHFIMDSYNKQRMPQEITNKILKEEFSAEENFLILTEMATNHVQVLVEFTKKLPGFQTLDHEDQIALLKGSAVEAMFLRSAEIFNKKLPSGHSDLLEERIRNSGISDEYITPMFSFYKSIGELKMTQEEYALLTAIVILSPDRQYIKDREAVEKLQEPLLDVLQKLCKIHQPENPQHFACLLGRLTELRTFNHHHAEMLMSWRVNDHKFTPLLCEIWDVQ

[4] = target: T2, full-length human FXR protein; experiment: DiscoverX cell-based protein–protein interaction assay on FXR, agonist mode; conditions: any of the tested concentrations
Method in brief: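 CHO-K1 cells (mycoplasma-negative, not authenticated) expressing full-length human FXR with an SRC-derived co-activator peptide fusion. Cells were grown in charcoal-dextran-filtered serum, then given 5X sample for 3–16 h at 37 °C or room temperature. Signal came from PathHunter chemiluminescent detection (1 h, room temperature). Activity (%) was set against vehicle RLU and GW4064 maximum, with duplicates at each concentration.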

[5] = system: FXR; conditions: cited from earlier work

CC(C)(CO)[C@@H](O)C(=O)NCCC(=O)NCCS [pantetheine]
Vmax, hydrolysis by VNN1 [1]: 2.13 ± 0.37 min⁻¹

C[C@H](CCC(=O)O)[C@H]1CC[C@H]2[C@@H]3[C@H](O)C[C@@H]4C[C@H](O)CC[C@]4(C)[C@H]3CC[C@]12C [CDCA, chenodeoxycholic acid]
BA levels in the liver and serum of WT and Nr1h4^−/− mice [2]: not significantly affected

CSCCNC(=O)CC[C@@H](C)[C@H]1CC[C@H]2[C@@H]3[C@@H](O)[C@@H](O)[C@@H]4C[C@H](O)CC[C@]4(C)[C@H]3CC[C@]12C [βMCA–MCY]
IC50 ([3]; read-out: IC50, antagonistic activity against GW4604-mediated activation of FXR, agonist challenge GW4064 0.37 μM (EC80), CHO-K1 cells, duplicate): 104 µM
FXR antagonistic activity against GW4604-mediated activation (in words) [3]: strong FXR antagonistic effects
FXR agonist activity (in words) [4]: no FXR agonistic effects

C[C@H](CCC(=O)NCCS(=O)(=O)O)[C@H]1CC[C@H]2[C@@H]3[C@@H](O)[C@@H](O)[C@@H]4C[C@H](O)CC[C@]4(C)[C@H]3CC[C@]12C [TβMCA, Tauro-β-muricholic acid]
FXR antagonistic activity against GW4604-mediated activation (in words) [3]: did not show FXR antagonistic effects; also recorded: inactive
FXR antagonism as previously reported [5]: weak, mouse-specific FXR antagonist
